The source made the active and inactive calls. The calls are words filed in the database; no cut-off is given here.

The subject of test [1] is K562. Kind of test: Antiproliferative activity against human K562 cells at 10 uM after 48 hrs by MTT assay. It counts as functional, cell-based. Summed up: (§1)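 Screen at a single 10 μM, DMSO as vehicle control, growth followed at 24, 48 and 72 h. Readouts: MTT (0.2×10^5 cells/well in X-Vivo, 4 h MTT, SDS/HCl lysis, OD 570 nm) and trypan blue exclusion counts of living cells. n = 3 in triplicates, mean ± SEM.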

For test [2], the system named is KU812 cell line. Kind of test: Antiproliferative activity against human KU812 cells at 10 uM after 48 hrs by MTT assay. It counts as functional, cell-based. Summed up: as §1
Test [3] has as its system K562. Kind of test: Antiproliferative activity against human K562 cells at 10 uM after 72 hrs by MTT assay. The format is functional, cell-based. Summed up: as §1
In test [4] the test system is KU812 cell line. Kind of test: Antiproliferative activity against human KU812 cells at 10 uM after 24 hrs by MTT assay. It counts as functional, cell-based. Summed up: as §1
Test [5] has as its system K562. Kind of test: Antiproliferative activity against human K562 cells at 10 uM after 48 hrs by trypan blue assay. The format is functional, cell-based. Summed up:
as §1

The test system of test [6] is KU812 cell line. Kind of test: Antiproliferative activity against human KU812 cells at 10 uM after 48 hrs by trypan blue assay. The format is functional, cell-based. In a few lines: as §1
Test [7] relates to K562. Kind of test: Antiproliferative activity against human K562 cells at 10 uM after 72 hrs by trypan blue assay. The format is functional, cell-based. Summed up:
as §1

Test [8] deals with KU812 cell line. Kind of test: Antiproliferative activity against human KU812 cells at 10 uM after 24 hrs by trypan blue assay. It counts as functional, cell-based. In a few lines:
as §1

Test [9] deals with T1, Signal transducer and activator of transcription 5A (Homo sapiens) (UniProt P42229).
T1 sequence (whole entry): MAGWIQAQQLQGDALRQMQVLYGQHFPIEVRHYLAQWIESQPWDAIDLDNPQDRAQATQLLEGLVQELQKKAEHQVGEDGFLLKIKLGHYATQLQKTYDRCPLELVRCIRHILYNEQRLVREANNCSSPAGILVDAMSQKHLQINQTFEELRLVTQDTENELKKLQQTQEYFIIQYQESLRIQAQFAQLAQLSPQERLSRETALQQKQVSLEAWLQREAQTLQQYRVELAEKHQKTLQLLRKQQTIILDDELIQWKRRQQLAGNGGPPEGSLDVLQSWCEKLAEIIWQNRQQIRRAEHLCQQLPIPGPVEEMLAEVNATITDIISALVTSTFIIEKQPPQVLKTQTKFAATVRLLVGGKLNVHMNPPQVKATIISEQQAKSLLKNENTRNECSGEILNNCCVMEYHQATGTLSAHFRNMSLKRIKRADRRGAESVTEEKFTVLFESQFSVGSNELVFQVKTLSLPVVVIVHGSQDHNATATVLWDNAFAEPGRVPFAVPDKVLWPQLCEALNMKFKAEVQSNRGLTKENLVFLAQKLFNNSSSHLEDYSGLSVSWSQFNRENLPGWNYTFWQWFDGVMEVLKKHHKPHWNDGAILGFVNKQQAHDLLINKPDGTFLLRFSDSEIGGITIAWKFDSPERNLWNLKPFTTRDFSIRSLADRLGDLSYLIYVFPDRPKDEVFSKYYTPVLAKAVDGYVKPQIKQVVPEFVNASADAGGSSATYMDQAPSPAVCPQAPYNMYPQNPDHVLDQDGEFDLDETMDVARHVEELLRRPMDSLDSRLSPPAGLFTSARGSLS
Kind of test: Inhibition of STAT5 phosphorylation in human KU812 cells at 10 uM after 72 hrs by Western blot method. It counts as cell-based. Summed up: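 Western blot of KU812 cells 72 h after exposure to 10 µM. Lysates in 2x Laemmli buffer were run on SDS-PAGE and transferred to nitrocellulose. Blots were probed with P-Y694/699-STAT5 and STAT5 antibodies and detected by ECL.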

In test [10] the test system is KU812 cell line. Kind of test: Antiproliferative activity against human KU812 cells after 48 hrs by MTT assay. The format is functional, cell-based. As to conditions: KU812, 48 h. In a few lines: (§2)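 K562 or KU812 cells (RPMI/10% FBS, 37 °C, 5% CO2) exposed to 100 nM–50 μM for 48 h. 0.2×10^5 cells per well in phenol-red-free X-Vivo, MTT 4 h, lysis overnight in 10% SDS/0.003% HCl, absorbance at 570 nm. EC50 fitted; n = 3 in triplicates, mean ± SEM.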

The test system of test [11] is KU812 cell line. Kind of test: Antiproliferative activity against human KU812 cells at 10 uM after 72 hrs by trypan blue assay. It counts as functional, cell-based. In a few lines:
as §1

In test [12] the test system is KU812 cell line. Kind of test: Induction of apoptosis in human KU812 cells at 10 uM after 48 hrs by FITC-Annexin V and 7-amino-actinomycin D staining-based flow cytometry method. It counts as functional, cell-based. Summed up: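 After 48 h culture with 10 μM or DMSO, 10^6 cells stained with FITC-Annexin V and 7-AAD for 15 min at 4 °C. Percentage of apoptotic cells measured by flow cytometry; n = 3 in triplicates, mean ± SEM.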

Test [13] deals with K562. Kind of test: Antiproliferative activity against human K562 cells after 48 hrs by MTT assay. It counts as functional, cell-based. As to conditions: K562, 48 h. In a few lines:
as §2

Test [14] concerns KU812 cell line. Kind of test: Antiproliferative activity against human KU812 cells at 10 uM up to 72 hrs by MTT assay. It counts as functional, cell-based. In a few lines: as §1
The subject of test [15] is K562. Kind of test: Antiproliferative activity against human K562 cells at 10 uM after 24 hrs by MTT assay. The format is functional, cell-based. In a few lines:
as §1

In test [16] the test system is K562. Kind of test: Antiproliferative activity against human K562 cells at 10 uM after 24 hrs by trypan blue assay. The format is functional, cell-based. In a few lines:
as §1

As for `CC1(C)CCN(CCOc2ccc3[nH]ccc3c2)c2ccc(C(=O)C3CCCCC3)cc21`, the result in the test on K562 [1], with KU812 cell line [4], with K562 [5] and in the test with KU812 cell line [8] was Active. The outcome with KU812 cell line [2], in the test with K562 [3], in the test with KU812 cell line [6] and in the test on K562 [7] was inactive.

For `CC1(C)CCN(CCOc2ccc3c(ccn3CC(=O)O)c2)c2ccc(C(=O)C3CCCCC3)cc21`, the inhibition result in [9] is “Active”. Further, the EC50 with KU812 cell line [10] worked out at 197 µM.

Regarding `CC1(C)CCN(CCOc2ccc3[nH]ccc3c2)c2ccc(-c3ccc(Cl)nc3)cc21`, the result in the test on KU812 cell line [11] and in the test with KU812 cell line [12] was Active. Further, the EC50 in the test with K562 [13] was found to be 13 µM; with KU812 cell line [10], 5.41 µM.

As to `CC1(C)CCN(CCOc2ccc3c(ccn3CC(=O)O)c2)c2ccccc21`, the outcome in the test with K562 [1], with KU812 cell line [2], with K562 [5] and in the test on KU812 cell line [6] was inactive.

For `CC1(C)CCN(CCOc2ccc3[nH]ccc3c2)c2ccc(-c3cccc([N+](=O)[O-])c3)cc21`, the result in the test on K562 [3], with KU812 cell line [11], with KU812 cell line [14] and in the test with K562 [7] was inactive.

On to `CC1(C)CCN(CCOc2ccc3[nH]ccc3c2)c2ccc(-c3ccccn3)cc21`, for which the result with K562 [3], in the test with KU812 cell line [11], in the test with KU812 cell line [14] and in the test with K562 [7] was inactive.

For the compound `Cn1ccc2cc(OCCN3CCC(C)(C)c4ccccc43)ccc21`, the outcome in the test with K562 [3], with KU812 cell line [11], in the test on KU812 cell line [14] and in the test on K562 [7] was inactive.

With `CC1(C)CCN(CCOc2ccc3[nH]ccc3c2)c2ccccc21`, the result with KU812 cell line [4], in the test on K562 [15], in the test with KU812 cell line [8] and in the test with K562 [16] was Active. Besides, the results for the EC50 in the test on K562 [13] and in the test on KU812 cell line [10] were 78.1 µM and 14.6 µM, respectively.

As for `CC1(C)CCN(CCOc2ccc3[nH]ccc3c2)c2ccc(-c3ccncc3)cc21`, the outcome with KU812 cell line [11], in the test on KU812 cell line [12] and with K562 [7] was Active. Moreover, the EC50 with K562 [13] is 22.7 µM; in the test on KU812 cell line [10], 9.38 µM.

On to `CC1(C)CCN(CCOc2ccc3[nH]ccc3c2)c2ccc(Br)cc21`, for which the EC50 was 15.6 µM in the test on K562 [13] and 7.59 µM in the test on KU812 cell line [10].

As for `CCOC(=O)Cn1ccc2cc(OCCN3CCC(C)(C)c4ccccc43)ccc21`, the result in the test with K562 [3], with KU812 cell line [11], in the test with KU812 cell line [14] and in the test on K562 [7] was inactive.
